How the values were obtained:
[1] = Dissociation constant, pKa of the compound; assay type: physicochemical
[2] = molecular target: Histamine H1 receptor (Homo sapiens) (UniProt P35367); test: Antagonist activity at histamine H1 receptor in human U373 MG cells assessed as inhibition of histamine-induced intracellular calcium level preincubated for 15 mins prior to histamine challenge; assay type: functional, cell-based; details: U-373MG ATCC
Method in brief: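 U373-MG human cells expressing H1R, calcium assay. […] KB was derived from IC50 by the Cheng-Prusoff equation. Values are the mean of two experiments.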

[3] = molecular target: T1, Histamine H2 receptor (Cavia porcellus, UniProt P47747); test: Agonist activity at histamine H2 receptor in guinea pig spontaneously beating right atrium assessed as positive chronotropic activity; assay type: functional, tissue-based, Cardiac atrium
[4] = molecular target: Histamine H1 receptor (Cavia porcellus) (UniProt P31389); test: Antagonist activity at histamine H1 receptor in guinea pig ileum assessed as […]
[5] = molecular target: Histamine H2 receptor (Cavia porcellus) (UniProt P47747); test: Agonist activity at histamine H2 receptor in guinea pig spontaneously beating right atrium assessed as positive chronotropic activity relative to histamine; assay type: functional, tissue-based; details: Cardiac atrium
[6] = molecular target: Histamine H2 receptor (Cavia porcellus) (UniProt P47747); test: Antagonist activity at histamine H2 receptor in guinea pig spontaneously beating right atrium assessed as histamine Emax at 58 uM; assay type: functional, tissue-based; details: Cardiac atrium
[7] = molecular target: Histamine H2 receptor (Cavia porcellus) (UniProt P47747); test: Antagonist activity at histamine H2 receptor in guinea pig spontaneously beating right atrium assessed as positive chronotropic activity at 58 uM relative to histamine; assay type: functional, tissue-based; details: Cardiac atrium
[8] = molecular target: T1, Histamine H2 receptor; test: Antagonist activity at histamine H2 receptor in guinea pig spontaneously beating right atrium assessed as inhibition of histamine-induced positive chronotropic activity; assay type: functional, tissue-based, Cardiac atrium
[9] = molecular target: Histamine H1 receptor (Cavia porcellus, UniProt P31389); test: Antagonist activity at histamine H1 receptor in guinea pig ileum assessed as inhibition of histamine-induced […]; assay type: functional, tissue-based; details: for Kb: read-out: pA2 (converted)
[10] = molecular target: T2, Histamine H2 receptor (Homo sapiens, UniProt P25021); test: Activity at human recombinant histamine H2 receptor-Gsalpha fusion protein expressed in Sf9 cells by steady-state GTPase activity assay relative to histamine
Method in brief: (§1)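 Membranes from Sf9 insect cells expressing the receptor construct named in each line: hH1R with RGS4, hH2R-GsR or gpH2R-GsR fusion, hH3R with GRi, Gβ1γ2 and RGS4, or hH4R-RGS19 fusion with GRi2 and Gβ1γ2. […] Values are mean ± SEM.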

[11] = molecular target: T3, Histamine H3 receptor (Homo sapiens, UniProt Q9Y5N1); test: Activity at human recombinant histamine H3 receptor expressed in Sf9 cells coexpressing Galphai2, G-beta-1-gamma-2 and RGS4 by steady-state GTPase activity assay relative to histamine; method in brief: as §1
[12] = molecular target: Histamine H2 receptor (Cavia porcellus) (UniProt P47747); test: Activity at guinea pig recombinant histamine H2 receptor-Gsalpha fusion protein expressed in Sf9 cells by steady-state GTPase activity assay relative to histamine; method in brief: as §1
[13] = molecular target: Histamine H1 receptor (Homo sapiens) (UniProt P35367); test: Activity at human recombinant histamine H1 receptor expressed in Sf9 cells coexpressing RGS4 by steady-state GTPase activity assay relative to histamine; method in brief: as §1
[14] = molecular target: Histamine H4 receptor (Homo sapiens, UniProt Q9H3N8); test: Activity at human recombinant histamine H4 receptor-RGS19 fusion protein expressed in Sf9 cells coexpressing Galphai2 and G-beta-1-gamma-2 by steady-state GTPase activity assay
[15] = molecular target: T2, Histamine H2 receptor; test: Activity at human recombinant histamine H2 receptor-Gsalpha fusion protein expressed in Sf9 cells by steady-state GTPase activity assay
Method in brief: (§2)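 Membranes from Sf9 insect cells expressing the receptor construct named in each line: hH1R with RGS4, hH2R-GsR or gpH2R-GsR fusion, hH3R with GRi, Gβ1γ2 and RGS4, or hH4R-RGS19 fusion with GRi2 and Gβ1γ2. Values are mean ± SEM.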

[16] = Terminal half life in nude mouse plasma; assay type: ADME, organism-based; details: read-out: beta t1/2
[17] = molecular target: T3, Histamine H3 receptor; test: Activity at human recombinant histamine H3 receptor expressed in Sf9 cells coexpressing Galphai, G-beta-1-gamma-2 and RGS4 by steady-state GTPase activity assay; method in brief: as §1
[18] = molecular target: T1, Histamine H2 receptor; test: Activity at guinea pig recombinant histamine H2 receptor-Gsalpha fusion protein expressed in Sf9 cells by steady-state GTPase activity assay; method in brief: as §2

Sequence of Histamine H4 receptor (Q9H3N8 whole entry, the tested form may be a part): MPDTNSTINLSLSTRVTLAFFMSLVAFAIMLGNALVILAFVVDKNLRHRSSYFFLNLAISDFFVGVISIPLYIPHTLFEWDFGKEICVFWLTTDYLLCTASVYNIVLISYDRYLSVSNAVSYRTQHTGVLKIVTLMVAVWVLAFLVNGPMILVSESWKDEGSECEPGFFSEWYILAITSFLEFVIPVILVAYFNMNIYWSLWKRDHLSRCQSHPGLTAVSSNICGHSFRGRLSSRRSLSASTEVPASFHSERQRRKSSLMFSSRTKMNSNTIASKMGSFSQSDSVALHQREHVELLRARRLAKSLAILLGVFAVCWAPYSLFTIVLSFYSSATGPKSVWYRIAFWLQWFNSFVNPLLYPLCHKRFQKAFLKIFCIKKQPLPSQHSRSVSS
T3 sequence (Q9Y5N1 whole entry, the tested form may be a part): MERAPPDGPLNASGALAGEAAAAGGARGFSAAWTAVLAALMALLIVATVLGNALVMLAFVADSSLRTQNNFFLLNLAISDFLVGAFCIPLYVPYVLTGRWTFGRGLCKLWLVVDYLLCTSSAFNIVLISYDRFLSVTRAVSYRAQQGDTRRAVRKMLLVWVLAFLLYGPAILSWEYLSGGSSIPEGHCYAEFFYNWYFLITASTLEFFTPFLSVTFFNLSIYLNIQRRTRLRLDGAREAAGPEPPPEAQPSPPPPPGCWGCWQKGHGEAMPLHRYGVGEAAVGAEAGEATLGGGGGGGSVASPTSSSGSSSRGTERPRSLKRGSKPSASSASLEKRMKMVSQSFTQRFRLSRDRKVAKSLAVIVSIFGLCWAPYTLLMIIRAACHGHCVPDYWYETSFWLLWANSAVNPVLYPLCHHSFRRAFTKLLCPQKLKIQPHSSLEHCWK
T1 sequence (P47747 whole entry): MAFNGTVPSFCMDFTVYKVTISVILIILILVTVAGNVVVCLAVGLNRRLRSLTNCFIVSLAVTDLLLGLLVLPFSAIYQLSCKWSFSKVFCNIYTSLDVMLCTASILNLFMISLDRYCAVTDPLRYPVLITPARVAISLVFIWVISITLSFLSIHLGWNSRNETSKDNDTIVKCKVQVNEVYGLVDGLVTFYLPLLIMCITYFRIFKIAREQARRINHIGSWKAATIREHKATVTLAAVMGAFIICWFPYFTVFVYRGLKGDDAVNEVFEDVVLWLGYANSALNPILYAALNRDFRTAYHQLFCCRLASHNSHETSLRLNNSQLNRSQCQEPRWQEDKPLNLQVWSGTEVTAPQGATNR
Sequence of Histamine H2 receptor (Cavia porcellus) (P47747 whole entry, the tested form may be a part): as the sequence (P47747 whole entry) above
Sequence of Histamine H1 receptor (Homo sapiens) (P35367 whole entry, the tested form may be a part): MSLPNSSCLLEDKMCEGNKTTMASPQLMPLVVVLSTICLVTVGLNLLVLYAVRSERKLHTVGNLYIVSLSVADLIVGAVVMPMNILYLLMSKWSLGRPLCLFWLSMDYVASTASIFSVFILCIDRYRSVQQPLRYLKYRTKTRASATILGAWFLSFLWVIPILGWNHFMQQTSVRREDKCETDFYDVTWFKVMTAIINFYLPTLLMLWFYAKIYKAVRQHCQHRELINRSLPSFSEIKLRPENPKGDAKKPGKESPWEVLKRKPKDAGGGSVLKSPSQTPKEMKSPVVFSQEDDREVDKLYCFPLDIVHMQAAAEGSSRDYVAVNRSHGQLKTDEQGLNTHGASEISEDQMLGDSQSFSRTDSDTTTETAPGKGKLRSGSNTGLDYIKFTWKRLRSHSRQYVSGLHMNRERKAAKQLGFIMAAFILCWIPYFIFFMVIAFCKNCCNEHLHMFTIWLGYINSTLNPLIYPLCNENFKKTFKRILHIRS
T2 sequence (P25021 whole entry, the tested form may be a part): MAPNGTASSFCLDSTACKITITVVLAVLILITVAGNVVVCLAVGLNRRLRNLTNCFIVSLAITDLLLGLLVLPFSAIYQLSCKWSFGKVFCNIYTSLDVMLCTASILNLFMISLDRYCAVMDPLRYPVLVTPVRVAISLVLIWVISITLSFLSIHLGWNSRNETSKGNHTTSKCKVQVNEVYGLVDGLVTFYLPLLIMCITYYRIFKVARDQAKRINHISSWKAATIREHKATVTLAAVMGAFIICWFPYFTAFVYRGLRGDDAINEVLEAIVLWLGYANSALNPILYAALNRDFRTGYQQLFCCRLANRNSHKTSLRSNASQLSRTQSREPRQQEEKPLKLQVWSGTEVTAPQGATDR
Sequence of Histamine H1 receptor (P31389 whole entry, the tested form may be a part): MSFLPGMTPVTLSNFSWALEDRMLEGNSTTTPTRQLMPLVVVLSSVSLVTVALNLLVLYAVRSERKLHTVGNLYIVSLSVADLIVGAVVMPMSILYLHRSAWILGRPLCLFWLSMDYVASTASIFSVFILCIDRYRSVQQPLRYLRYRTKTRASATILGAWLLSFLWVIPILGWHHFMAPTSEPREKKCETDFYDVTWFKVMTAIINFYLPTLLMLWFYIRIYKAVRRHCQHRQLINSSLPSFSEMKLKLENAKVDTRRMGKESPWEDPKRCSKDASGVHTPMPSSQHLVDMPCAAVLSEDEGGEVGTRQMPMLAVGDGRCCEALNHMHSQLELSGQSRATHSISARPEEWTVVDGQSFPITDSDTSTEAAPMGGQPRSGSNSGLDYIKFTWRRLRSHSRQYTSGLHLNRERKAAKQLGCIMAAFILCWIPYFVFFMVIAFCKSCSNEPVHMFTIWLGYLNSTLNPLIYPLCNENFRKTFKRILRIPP
Sequence of Histamine H1 receptor (Cavia porcellus) (P31389 whole entry): as the sequence (P31389 whole entry, the tested form may be a part) above

| SMILES | Kb [2] | EC50 [3] | Activity [5] | Emax [5] | Kb [9] | further results |
| --- | --- | --- | --- | --- | --- | --- |
| CC(=O)NC(=N)N |  |  |  |  |  | pKa [1]: 7.6 |
| N=C(NCCCc1c[nH]cn1)NC(=O)CC(c1ccc(F)cc1)c1ccc(F)cc1 | 1400 nM | 204 nM | 490% | 76% |  | pD'2 [4]: 5.95 |
| CC(CCNC(=N)NC(=O)CCc1c[nH]cn1)c1ccccc1 (configuration not stated) | 9300 nM |  |  |  |  | Emax [6]: 45%; Emax [7]: 7% |
| CC(CCN=C(N)NC(=O)CCc1cnc[nH]1)c1ccccc1 (configuration not stated) |  |  |  |  |  | pA2 [8]: 5.19 |
| N=C(NCCCc1c[nH]cn1)NC(=O)CCCC1CCCCC1 | 1100 nM | 372 nM | 269% | 89% | 741 nM |  |
| CC(CC(=O)/N=C(\N)NCCCc1c[nH]cn1)c1ccccc1 (configuration not stated) | 3000 nM |  | 6350% | 99% |  | Activity [10]: 1800%; Efficacy [10]: 0.87; Activity [11]: 1024%; Efficacy [11]: 0.24; Activity [12]: 10000%; Efficacy [12]: 1.03; Activity [13]: 1.3%; Efficacy [13]: 0.35 |
| N=C(NCCCc1c[nH]cn1)NC(=O)CC(c1ccccc1)c1ccccn1 (configuration not stated) | 4900 nM | 51.3 nM | 1960% | 97% | 11200 nM |  |
| N=C(NCCCc1c[nH]cn1)NC(=O)CC(c1ccccc1)c1ccc(F)c(F)c1 (configuration not stated) | 1200 nM |  | 1850% | 81% |  | pD'2 [4]: 6.06 |
| N=C(NCCCc1c[nH]cn1)NC(=O)CC(c1ccccc1)c1ccc(F)cc1 (configuration not stated) |  | 55 nM | 1830% | 95% |  | pD'2 [4]: 5.39 |
| N=C(NCCCc1c[nH]cn1)NC(=O)CCCc1ccccc1 | 7100 nM | 56.2 nM | 1780% | 94% | 1820 nM |  |
| N=C(N)N [GUANIDINE] |  |  |  |  |  | pKa [1]: 12.5 |
| CC(CC(=O)NC(N)=NCCCc1cnc[nH]1)c1ccccc1 (configuration not stated) |  | 15.8 nM |  |  | 1350 nM | EC50 [14]: 15.3 nM; EC50 [15]: 67 nM; half-life [16]: 67 min; EC50 [17]: 2.45 nM; EC50 [18]: 12 nM |
| NC(=NCCCc1cnc[nH]1)NC(=O)CC(c1ccccc1)c1ccccc1 |  | 28.2 nM |  |  | 741 nM | EC50 [14]: 8.6 nM; EC50 [15]: 78 nM; EC50 [18]: 6 nM |
| N=C(NCCCc1c[nH]cn1)NC(=O)c1ccccc1 | 15800 nM | 1170 nM | 86% | 89% |  | pA2 [9]: > 5 |
| N=C(NCCCc1c[nH]cn1)NC(=O)CC(c1ccc(F)c(F)c1)c1nccs1 (configuration not stated) | 4600 nM | 50.1 nM | 2000% | 90% | 4680 nM | half-life [16]: 28 min |
| N=C(NCCCc1c[nH]cn1)NC(=O)CCc1ccccc1 | 9200 nM | 166 nM | 607% | 97% | 2140 nM |  |
| CC(CC(=O)NC(N)=NCCCc1cnc[nH]1)c1cccs1 (configuration not stated) |  | 38 nM |  |  |  | EC50 [14]: 6.3 nM; EC50 [15]: 109 nM; EC50 [17]: 1.64 nM; EC50 [18]: 21 nM |
| N=C(NCCCc1c[nH]cn1)NC(=O)CC(c1ccccc1)c1ccccc1 |  |  | 3530% | 85% |  | Activity [10]: 1500%; Efficacy [10]: 0.69; Activity [12]: 19000%; Efficacy [12]: 0.93; Activity [13]: 6.4%; Efficacy [13]: 0.19; pD'2 [4]: 5.2; Kb [17]: 17.1 nM |
| Cc1[nH]cnc1CSCCNC(=N)NCCCc1c[nH]cn1 [IMPROMIDINE] |  | 20 nM | 5000% | 100% | 3390 nM |  |
| NC(=NCCCc1cnc[nH]1)NC(=O)CC(c1ccccc1)c1nccs1 (configuration not stated) |  | 38 nM |  |  | 4680 nM | EC50 [14]: 66.3 nM; EC50 [15]: 120 nM; EC50 [18]: 14 nM |
| N=C(NCCc1c[nH]cn1)NC(=O)CC(c1ccccc1)c1ccccc1 | 8700 nM | 646 nM | 154% | 64% | 9770 nM | pD'2 [4]: 4.55 |
| N=C(NCCCc1c[nH]cn1)NC(=O)CC(c1ccccc1)c1nccs1 (configuration not stated) | 6800 nM |  | 2630% | 100% |  | Activity [10]: 1000%; Efficacy [10]: 0.8; Activity [12]: 8570%; Efficacy [12]: 0.94; Activity [13]: 1%; Kb [17]: 113 nM |
| CC(CC(=O)NC(=N)NCCCc1c[nH]cn1)c1cccs1 (configuration not stated) | 2100 nM |  | 2630% | 99% |  | Activity [10]: 1160%; Efficacy [10]: 0.97; Activity [11]: 1530%; Efficacy [11]: 0.29; Activity [12]: 5710%; Efficacy [12]: 1.05; Activity [13]: 1.8% |

Reference: ChEMBL document CHEMBL1152279 (J Med Chem, 2008)
